Results as given in ChEMBL document CHEMBL1123157, “Thromboxane synthetase inhibitors and antihypertensive agents. 1. N-[(1H-imidazol-1-yl)alkyl]aryl amides and N-[(1H-1,2,4-triazol-1-yl)alkyl]aryl amides” (J Med Chem, 1986).
Activity calls are given as the source filed them.

Experiments:
Rattus norvegicus [1] = assay: Antihypertensive activity in spontaneously hypertensive rats at 100 mg/kg po/day for 2 days; type: functional, organism-based; parameters: dose 100 mg/kg
Outline: (§1)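 Male 16-week-old Okamoto SHR (mean arterial pressure about 170 mmHg), 1-3 rats per compound. Given by gavage in 2% preboiled starch (50 mg/mL), 100 mg/kg or less, with 0.9% NaCl load (25 mL/kg). Second dose without saline 24 h later. Mean arterial pressure measured 28 h after first dose. Active if ≤116 mmHg in one rat or mean ≤122 mmHg in two.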

[2] = target: T1, Thromboxane-A synthase (Rattus norvegicus) (UniProt P49430); assay: Inhibitory activity for thromboxane synthetase determined by TXB2 levels in platelets from spontaneously hypertensive rats.; parameters: concentration or dose not given beside the values; settings: concentration not given here
T1 sequence (whole entry): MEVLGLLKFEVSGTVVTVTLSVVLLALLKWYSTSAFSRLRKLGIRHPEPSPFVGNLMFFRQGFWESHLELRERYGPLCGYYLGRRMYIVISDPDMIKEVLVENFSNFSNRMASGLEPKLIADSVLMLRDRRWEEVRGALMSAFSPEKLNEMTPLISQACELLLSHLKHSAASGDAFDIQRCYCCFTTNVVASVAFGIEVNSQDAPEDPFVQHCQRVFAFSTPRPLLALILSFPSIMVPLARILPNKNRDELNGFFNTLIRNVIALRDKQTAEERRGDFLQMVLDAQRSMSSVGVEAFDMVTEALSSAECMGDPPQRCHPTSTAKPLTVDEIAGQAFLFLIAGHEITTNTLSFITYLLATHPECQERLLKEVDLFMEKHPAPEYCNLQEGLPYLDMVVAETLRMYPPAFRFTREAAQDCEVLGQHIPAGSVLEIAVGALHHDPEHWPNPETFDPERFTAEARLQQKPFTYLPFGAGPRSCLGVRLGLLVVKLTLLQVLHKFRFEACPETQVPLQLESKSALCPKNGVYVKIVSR
Outline: (§2)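 Washed SHR platelets in oxygenated Krebs phosphate buffer, pH 7.4, 4.5-6.0 × 10^4/μL, incubated with vehicle or drug for 10 min at 37 °C. Stopped with ice and citric acid. Supernatant TXB2 measured by RIA; TXB2 in boiled controls subtracted; % inhibition calculated. IC50 read graphically from % inhibition vs log concentration; single-point screen at 10^-4 M.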

Rattus norvegicus [3] = assay: Antihypertensive activity in spontaneously hypertensive rats tested at 100 mg/kg po/day for 2 days; type: functional, organism-based; parameters: dose 100 mg/kg; outline: as §1
Thromboxane-A synthase [4] = target: T2, Thromboxane-A synthase (Rattus norvegicus, UniProt P49430); assay: compound was tested for inhibitory activity against thromboxane synthetase,; outline: as §2
T2 sequence (P49430 whole entry): T1 sequence (whole entry)

Thromboxane-A synthase [5] = target: T2, Thromboxane-A synthase; assay: Compound was tested for inhibitory activity against thromboxane synthetase
Outline: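 Washed SHR platelets in oxygenated Krebs phosphate buffer, pH 7.4, 4.5-6.0 × 10^4/μL, incubated with vehicle or drug for 10 min at 37 °C. Stopped with ice and citric acid. Supernatant TXB2 measured by RIA; TXB2 in boiled controls subtracted; % inhibition calculated.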

SMILES | Activity (Rattus norvegicus [1]) | inhibition [2] [%] | Activity (Rattus norvegicus [3]) | IC50 (Thromboxane-A synthase [4]) [nM] | IC50 (Thromboxane-A synthase [5]) [nM]
Cc1ccc(CC(=O)NCCCn2ccnc2)cc1 | Active | 58 |  |  | 
O=C(NCCCn1cncn1)c1ccccc1 | Active | 77 |  |  | 
O=C(NCCCn1ccnc1)c1ccc(Cl)cc1 | Active | 95 |  |  | 
O=C(NCCCCCn1ccnc1)c1ccc(Cl)cc1 |  | 100 | inactive | 5000 | 
O=C(NCCCn1ccnc1)c1cccc(Br)c1 | Active | 91 |  |  | 
Nc1ccccc1C(=O)NCCCn1ccnc1 | Active | 89 |  |  | 
O=C(NCCCCn1ccnc1)c1ccc(Br)cc1 | Active | 87 |  |  | 
O=C(NCCCCCn1ccnc1)c1ccc(C(F)(F)F)cc1 |  | 100 | inactive |  | 700
Nc1ccc(Cl)cc1C(=O)NCCCn1ccnc1 | Active | 96 |  |  | 
Cc1nccn1CCCNC(=O)c1ccc(Cl)cc1 | Active | 0 |  |  | 
O=C(/C=C/c1ccc(Cl)cc1)NCCCn1ccnc1 | Active | 98 |  |  | 
O=C(NCCCn1ccnc1)c1cccc(Cl)c1 | Active | 75 |  |  | 
O=C(NCCCCCCCCn1ccnc1)c1ccc(Cl)cc1 | Active | 100 |  |  | 100
Cc1cn(CCCNC(=O)c2ccc(Cl)c(Cl)c2)cn1 | Active | 90 |  |  | 
O=C(NCCCn1cnc(-c2ccccc2)c1)c1ccc(Cl)cc1 | Active | 69 |  |  | 
O=C(NCCCn1ccnc1)c1cccc(C(F)(F)F)c1 | Active | 100 |  |  | 4000
O=C(NCCCn1ccnc1)c1ccc(I)cc1 |  | 97 | inactive |  | 550
C=CCNc1ccc(Cl)cc1C(=O)NCCCn1ccnc1 | Active | 95 |  |  | 
CSc1ccc(C(=O)NCCCn2ccnc2)cc1 |  | 100 | inactive |  | 500
O=C(NCCCCCCn1ccnc1)c1ccc(Cl)cc1 |  | 100 | inactive |  | 800
O=C(NCCCn1ccnc1)c1ccc(C(F)(F)F)cc1 | Active | 93 |  |  | 
O=C(NCCCn1ccnc1)c1ccc(Br)cc1 | Active | 85 |  |  | 
Cc1nccn1CCCNC(=O)c1ccc(C(F)(F)F)cc1 | Active | 36 |  |  | 
Cc1cn(CCCNC(=O)c2ccc(C(F)(F)F)cc2)cn1 | Active | 92 |  |  | 
Cc1cn(CCCNC(=O)c2cccc(Cl)c2)cn1 | Active | 84 |  |  | 
CN(C)c1ccc(C(=O)NCCCn2cncn2)cc1 | Active | 64 |  |  | 
Cc1cn(CCCNC(=O)c2ccc(Br)cc2)cn1 | Active | 80 |  |  | 
O=C(NCCCCn1ccnc1)c1ccc(Cl)cc1 |  | 95 | inactive |  | 5000
Cc1cn(CCCNC(=O)c2ccc(Cl)cc2)cn1 | Active | 93 |  |  | 
